Active and inactive are the calls of the source. No cut-off for these calls is given here.
What was measured:
[1] = molecular target: Serine/threonine-protein kinase D3 (Homo sapiens, UniProt O94806); test: Inhibition of PKD3 in human HeLa cells lysate pre incubated for 15 mins followed by ADP acyl phosphate probe addition and measured after 10 mins by LC-MS/MS analysis; assay type: subcellular
[2] = molecular target: Interferon-induced, double-stranded RNA-activated protein kinase (Homo sapiens, UniProt P19525); test: Inhibition of PKR in human HeLa cells lysate pre incubated for 15 mins followed by ADP acyl phosphate probe addition and measured after 10 mins by LC-MS/MS analysis; assay type: subcellular
Sequence of Interferon-induced, double-stranded RNA-activated protein kinase (P19525 whole entry): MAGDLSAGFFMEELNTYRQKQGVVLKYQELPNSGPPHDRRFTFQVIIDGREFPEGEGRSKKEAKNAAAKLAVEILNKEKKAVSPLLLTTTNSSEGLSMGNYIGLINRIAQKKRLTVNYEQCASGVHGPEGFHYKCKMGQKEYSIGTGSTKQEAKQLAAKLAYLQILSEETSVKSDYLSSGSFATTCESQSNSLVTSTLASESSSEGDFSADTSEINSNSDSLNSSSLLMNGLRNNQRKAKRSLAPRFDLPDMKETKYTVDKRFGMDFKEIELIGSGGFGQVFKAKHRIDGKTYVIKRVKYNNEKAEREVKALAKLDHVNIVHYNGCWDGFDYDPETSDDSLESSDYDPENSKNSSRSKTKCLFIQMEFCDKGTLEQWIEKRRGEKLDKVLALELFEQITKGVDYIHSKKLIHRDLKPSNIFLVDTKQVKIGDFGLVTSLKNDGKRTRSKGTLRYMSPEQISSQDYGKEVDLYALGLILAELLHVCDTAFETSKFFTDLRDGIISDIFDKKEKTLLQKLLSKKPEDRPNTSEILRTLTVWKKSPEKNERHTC

[3] = molecular target: Mitogen-activated protein kinase kinase kinase 1 (Homo sapiens, UniProt Q13233); test: Inhibition of MAP3K1 in human HeLa cells lysate at 50 uM pre incubated for 15 mins followed by ADP acyl phosphate probe addition and measured after 10 mins by LC-MS/MS analysis relative to control; assay type: subcellular; conditions: time 25.0 min
[4] = Inhibition of MST4/YSK1 in human HeLa cells lysate at 50 uM pre incubated for 15 mins followed by ADP acyl phosphate probe addition and measured after 10 mins by LC-MS/MS analysis relative to control; conditions: 25 min, condition cancer
[5] = molecular target: Tyrosine-protein kinase receptor UFO (Homo sapiens) (UniProt P30530); test: Inhibition of AXL in human HeLa cells lysate at 10 uM pre incubated for 15 mins followed by ADP acyl phosphate probe addition and measured after 10 mins by LC-MS/MS analysis relative to control; assay type: subcellular; conditions: time 25.0 min
Sequence of Tyrosine-protein kinase receptor UFO (Homo sapiens) (P30530 whole entry, the tested form may be a part): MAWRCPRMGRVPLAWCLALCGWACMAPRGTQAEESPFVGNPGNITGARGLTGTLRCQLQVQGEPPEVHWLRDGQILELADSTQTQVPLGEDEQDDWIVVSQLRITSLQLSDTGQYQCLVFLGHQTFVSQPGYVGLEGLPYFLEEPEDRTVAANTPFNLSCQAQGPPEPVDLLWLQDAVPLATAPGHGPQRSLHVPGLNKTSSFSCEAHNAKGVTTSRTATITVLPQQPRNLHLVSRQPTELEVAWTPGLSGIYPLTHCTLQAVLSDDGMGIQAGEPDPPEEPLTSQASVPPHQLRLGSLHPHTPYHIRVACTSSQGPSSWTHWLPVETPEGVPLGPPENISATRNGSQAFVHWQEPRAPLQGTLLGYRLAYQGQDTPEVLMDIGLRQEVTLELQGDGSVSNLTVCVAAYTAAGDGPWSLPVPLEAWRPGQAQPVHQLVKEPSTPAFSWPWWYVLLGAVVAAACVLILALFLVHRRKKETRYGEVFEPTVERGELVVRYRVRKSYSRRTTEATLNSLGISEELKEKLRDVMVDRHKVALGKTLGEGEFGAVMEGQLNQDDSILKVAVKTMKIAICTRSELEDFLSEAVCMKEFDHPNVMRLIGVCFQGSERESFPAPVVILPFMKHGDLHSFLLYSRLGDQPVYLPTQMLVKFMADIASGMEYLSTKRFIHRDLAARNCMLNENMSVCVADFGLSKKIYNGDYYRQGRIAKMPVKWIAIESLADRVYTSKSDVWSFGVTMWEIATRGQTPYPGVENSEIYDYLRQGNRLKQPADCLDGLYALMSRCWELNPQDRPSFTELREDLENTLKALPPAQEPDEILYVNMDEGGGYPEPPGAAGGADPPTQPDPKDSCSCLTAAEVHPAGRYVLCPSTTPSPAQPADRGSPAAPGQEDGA
How it was run: (§1)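 KiNativ-type profiling in HeLa lysate (5 mg/mL total protein). Lysate preincubated 15 min with inhibitor at 50, 10, 2, 0.8 or 0 μM, then ATP or ADP acylphosphate probe added (5 μM final) for 10 min. Reaction stopped with urea and analysed by targeted MS, using up to four fragment ions per kinase peptide-probe conjugate. % inhibition calculated against untreated lysate. Duplicate reactions.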

[6] = Inhibition of PRKX/PRKY in human HeLa cells lysate at 2 uM pre incubated for 15 mins followed by ADP acyl phosphate probe addition and measured after 10 mins by LC-MS/MS analysis relative to control; conditions: 25 min, condition cancer
AMPK alpha1/alpha2 = AMPK alpha1/alpha2 (Homo sapiens, UniProt P54646+Q13131); test: Inhibition of AMPKalpha1/2 in human HeLa cells lysate at 50 uM pre incubated for 15 mins followed by ATP acyl phosphate probe addition and measured after 10 mins by LC-MS/MS analysis relative to control; assay type: subcellular; conditions: time 25.0 min
Sequence of AMPK alpha1/alpha2 (P54646 whole entry, looked up, the tested form may be a part): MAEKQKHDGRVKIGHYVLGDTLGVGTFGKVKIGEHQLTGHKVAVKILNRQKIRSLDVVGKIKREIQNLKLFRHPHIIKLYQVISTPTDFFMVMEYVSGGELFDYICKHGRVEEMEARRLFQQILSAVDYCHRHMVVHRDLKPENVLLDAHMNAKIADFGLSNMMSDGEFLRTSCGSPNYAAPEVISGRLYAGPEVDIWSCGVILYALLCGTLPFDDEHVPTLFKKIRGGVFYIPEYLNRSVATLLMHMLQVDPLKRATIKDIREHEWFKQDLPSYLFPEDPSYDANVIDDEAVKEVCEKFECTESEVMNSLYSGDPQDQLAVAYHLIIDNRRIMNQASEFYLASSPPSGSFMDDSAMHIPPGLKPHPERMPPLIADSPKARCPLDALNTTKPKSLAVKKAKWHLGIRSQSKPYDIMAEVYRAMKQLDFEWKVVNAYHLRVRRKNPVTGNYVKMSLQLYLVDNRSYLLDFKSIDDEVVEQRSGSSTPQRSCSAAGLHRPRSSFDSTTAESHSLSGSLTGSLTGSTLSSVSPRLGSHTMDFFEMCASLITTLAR
Sequence of AMPK alpha1/alpha2 (Q13131 whole entry, looked up, the tested form may be a part): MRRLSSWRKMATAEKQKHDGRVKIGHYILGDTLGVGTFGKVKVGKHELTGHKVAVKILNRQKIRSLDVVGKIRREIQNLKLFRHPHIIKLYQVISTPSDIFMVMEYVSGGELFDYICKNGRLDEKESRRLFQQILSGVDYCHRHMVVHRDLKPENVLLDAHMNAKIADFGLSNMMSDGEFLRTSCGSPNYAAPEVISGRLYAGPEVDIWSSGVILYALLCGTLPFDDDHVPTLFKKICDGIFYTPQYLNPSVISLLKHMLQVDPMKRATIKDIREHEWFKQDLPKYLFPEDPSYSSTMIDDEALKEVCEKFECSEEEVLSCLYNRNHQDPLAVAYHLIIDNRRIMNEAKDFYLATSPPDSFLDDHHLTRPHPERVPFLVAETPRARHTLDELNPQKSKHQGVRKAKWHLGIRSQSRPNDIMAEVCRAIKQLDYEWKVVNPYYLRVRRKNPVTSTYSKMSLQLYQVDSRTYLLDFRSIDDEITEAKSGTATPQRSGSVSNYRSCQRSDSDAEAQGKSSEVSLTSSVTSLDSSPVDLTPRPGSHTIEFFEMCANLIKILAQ
How it was run: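 HeLa cell lysates (5 mg/mL total protein) were preincubated with inhibitor at 0, 0.8, 2, 10 or 50 μM for 15 min. ATP or ADP acylphosphate probe was then added (5 μM final) for 10 min, and reactions were stopped with urea. Up to four fragment ions per kinase probe-peptide were quantified by targeted MS. % inhibition was taken relative to untreated lysate. Run in duplicate.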

[7] = molecular target: Serine/threonine-protein kinase ATR (Homo sapiens, UniProt Q13535); test: Inhibition of ATR in human HeLa cells lysate at 50 uM pre incubated for 15 mins followed by ATP acyl phosphate probe addition and measured after 10 mins by LC-MS/MS analysis relative to control; assay type: subcellular; conditions: time 25.0 min; how it was run: as §1
[8] = molecular target: Ribosomal protein S6 kinase alpha-5 (Homo sapiens, UniProt O75582); test: Inhibition of MSK1 domain 1 in human HeLa cells lysate at 50 uM pre incubated for 15 mins followed by ATP acyl phosphate probe addition and measured after 10 mins by LC-MS/MS analysis relative to control; assay type: subcellular; conditions: time 25.0 min
Sequence of Ribosomal protein S6 kinase alpha-5 (O75582 whole entry, looked up, the tested form may be a part): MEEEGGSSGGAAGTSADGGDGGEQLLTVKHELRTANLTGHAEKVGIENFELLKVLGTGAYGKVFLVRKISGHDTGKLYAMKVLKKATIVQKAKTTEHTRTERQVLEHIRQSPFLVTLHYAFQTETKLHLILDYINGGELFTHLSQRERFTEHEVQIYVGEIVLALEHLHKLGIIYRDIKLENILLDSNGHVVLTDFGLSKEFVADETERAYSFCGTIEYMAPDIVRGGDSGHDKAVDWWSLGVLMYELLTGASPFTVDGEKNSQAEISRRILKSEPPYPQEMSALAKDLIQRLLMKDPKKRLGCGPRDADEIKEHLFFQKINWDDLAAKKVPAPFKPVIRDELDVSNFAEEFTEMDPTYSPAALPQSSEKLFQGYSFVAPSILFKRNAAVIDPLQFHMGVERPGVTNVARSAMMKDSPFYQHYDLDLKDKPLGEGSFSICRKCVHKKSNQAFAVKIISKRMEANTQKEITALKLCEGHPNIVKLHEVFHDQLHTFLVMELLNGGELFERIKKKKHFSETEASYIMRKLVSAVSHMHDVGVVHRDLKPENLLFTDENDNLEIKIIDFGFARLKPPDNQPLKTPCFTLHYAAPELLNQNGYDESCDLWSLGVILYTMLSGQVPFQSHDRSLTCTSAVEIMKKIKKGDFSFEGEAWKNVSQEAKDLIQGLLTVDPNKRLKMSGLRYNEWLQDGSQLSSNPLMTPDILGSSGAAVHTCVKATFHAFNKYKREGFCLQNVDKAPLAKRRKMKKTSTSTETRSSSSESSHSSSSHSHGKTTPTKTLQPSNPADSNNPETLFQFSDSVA

[9] = Inhibition of MST4/YSK1 in human HeLa cells lysate at 50 uM pre incubated for 15 mins followed by ATP acyl phosphate probe addition and measured after 10 mins by LC-MS/MS analysis relative to control; conditions: 25 min, condition cancer
[10] = molecular target: T1, Interleukin-1 receptor-associated kinase 1 (Homo sapiens, UniProt P51617); test: Inhibition of IRAK1 in human HeLa cells lysate at 10 uM pre incubated for 15 mins followed by ATP acyl phosphate probe addition and measured after 10 mins by LC-MS/MS analysis relative to control; assay type: subcellular; conditions: time 25.0 min
T1 sequence (P51617 whole entry, looked up): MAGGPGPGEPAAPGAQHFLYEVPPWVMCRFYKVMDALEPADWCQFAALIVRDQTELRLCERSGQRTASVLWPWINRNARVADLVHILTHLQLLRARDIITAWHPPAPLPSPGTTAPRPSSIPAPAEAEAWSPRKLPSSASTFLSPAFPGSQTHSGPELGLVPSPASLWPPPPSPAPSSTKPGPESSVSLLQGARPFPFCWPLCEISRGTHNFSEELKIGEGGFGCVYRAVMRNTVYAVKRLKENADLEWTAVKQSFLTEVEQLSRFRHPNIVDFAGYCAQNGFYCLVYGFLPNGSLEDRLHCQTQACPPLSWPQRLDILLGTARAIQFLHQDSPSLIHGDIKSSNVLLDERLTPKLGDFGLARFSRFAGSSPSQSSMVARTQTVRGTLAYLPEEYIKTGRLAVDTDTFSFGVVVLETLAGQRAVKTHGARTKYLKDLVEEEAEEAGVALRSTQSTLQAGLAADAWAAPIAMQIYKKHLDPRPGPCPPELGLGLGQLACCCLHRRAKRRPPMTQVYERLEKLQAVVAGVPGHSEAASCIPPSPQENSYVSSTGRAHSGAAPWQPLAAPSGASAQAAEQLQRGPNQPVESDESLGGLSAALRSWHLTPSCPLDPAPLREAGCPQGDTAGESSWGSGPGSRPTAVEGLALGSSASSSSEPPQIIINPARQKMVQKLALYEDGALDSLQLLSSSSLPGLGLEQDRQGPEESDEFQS

[11] = molecular target: T2, Dual specificity mitogen-activated protein kinase kinase 4 (Homo sapiens) (UniProt P45985); test: Inhibition of MAP2K4 in human HeLa cells lysate at 10 uM pre incubated for 15 mins followed by ATP acyl phosphate probe addition and measured after 10 mins by LC-MS/MS analysis relative to control; assay type: subcellular; conditions: time 25.0 min
T2 sequence (whole entry): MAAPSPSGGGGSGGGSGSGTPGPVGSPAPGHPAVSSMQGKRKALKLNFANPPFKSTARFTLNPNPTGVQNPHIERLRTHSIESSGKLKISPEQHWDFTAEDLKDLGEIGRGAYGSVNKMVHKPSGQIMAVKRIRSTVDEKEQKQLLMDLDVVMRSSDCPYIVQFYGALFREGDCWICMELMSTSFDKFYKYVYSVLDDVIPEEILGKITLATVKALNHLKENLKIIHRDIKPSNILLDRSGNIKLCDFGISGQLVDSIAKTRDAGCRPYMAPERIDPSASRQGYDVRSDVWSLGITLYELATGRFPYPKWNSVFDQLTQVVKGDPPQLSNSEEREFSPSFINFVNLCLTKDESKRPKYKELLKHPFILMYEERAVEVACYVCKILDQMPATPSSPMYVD

[12] = molecular target: Mitogen-activated protein kinase kinase kinase 20 (Homo sapiens, UniProt Q9NYL2); test: Inhibition of ZAK in human HeLa cells lysate at 2 uM pre incubated for 15 mins followed by ATP acyl phosphate probe addition and measured after 10 mins by LC-MS/MS analysis relative to control; assay type: subcellular; conditions: time 25.0 min
[13] = molecular target: T3, Scaffold protein ILK (Homo sapiens) (UniProt Q13418); test: Inhibition of ILK in human HeLa cells lysate at 2 uM pre incubated for 15 mins followed by ATP acyl phosphate probe addition and measured after 10 mins by LC-MS/MS analysis relative to control; assay type: subcellular; conditions: time 25.0 min
T3 sequence (whole entry): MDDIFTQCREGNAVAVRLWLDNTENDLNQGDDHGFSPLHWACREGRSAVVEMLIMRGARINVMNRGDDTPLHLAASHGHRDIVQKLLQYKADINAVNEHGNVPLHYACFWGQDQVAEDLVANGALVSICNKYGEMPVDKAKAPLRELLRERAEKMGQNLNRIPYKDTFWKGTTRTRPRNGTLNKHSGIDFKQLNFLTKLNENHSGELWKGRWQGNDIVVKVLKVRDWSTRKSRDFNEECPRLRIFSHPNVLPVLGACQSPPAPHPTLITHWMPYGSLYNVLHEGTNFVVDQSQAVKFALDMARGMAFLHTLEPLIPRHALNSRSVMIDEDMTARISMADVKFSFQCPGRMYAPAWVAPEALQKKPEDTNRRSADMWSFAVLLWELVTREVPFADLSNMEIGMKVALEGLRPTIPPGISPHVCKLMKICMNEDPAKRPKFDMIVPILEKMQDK

[14] = molecular target: T1, Interleukin-1 receptor-associated kinase 1; test: Inhibition of IRAK1 in human HeLa cells lysate at 2 uM pre incubated for 15 mins followed by ATP acyl phosphate probe addition and measured after 10 mins by LC-MS/MS analysis relative to control; assay type: subcellular; conditions: time 25.0 min
[15] = molecular target: Serine/threonine-protein kinase PLK4 (Homo sapiens) (UniProt O00444); test: Inhibition of recombinant Flag-tagged PLK4 (unknown origin) expressed in HEK293 cells at 0.08 to 10 uM in presence of 32P-gamma-ATP; assay type: cell-based; conditions: dose 0.08-10 µM
Sequence of Serine/threonine-protein kinase PLK4 (Homo sapiens) (O00444 whole entry): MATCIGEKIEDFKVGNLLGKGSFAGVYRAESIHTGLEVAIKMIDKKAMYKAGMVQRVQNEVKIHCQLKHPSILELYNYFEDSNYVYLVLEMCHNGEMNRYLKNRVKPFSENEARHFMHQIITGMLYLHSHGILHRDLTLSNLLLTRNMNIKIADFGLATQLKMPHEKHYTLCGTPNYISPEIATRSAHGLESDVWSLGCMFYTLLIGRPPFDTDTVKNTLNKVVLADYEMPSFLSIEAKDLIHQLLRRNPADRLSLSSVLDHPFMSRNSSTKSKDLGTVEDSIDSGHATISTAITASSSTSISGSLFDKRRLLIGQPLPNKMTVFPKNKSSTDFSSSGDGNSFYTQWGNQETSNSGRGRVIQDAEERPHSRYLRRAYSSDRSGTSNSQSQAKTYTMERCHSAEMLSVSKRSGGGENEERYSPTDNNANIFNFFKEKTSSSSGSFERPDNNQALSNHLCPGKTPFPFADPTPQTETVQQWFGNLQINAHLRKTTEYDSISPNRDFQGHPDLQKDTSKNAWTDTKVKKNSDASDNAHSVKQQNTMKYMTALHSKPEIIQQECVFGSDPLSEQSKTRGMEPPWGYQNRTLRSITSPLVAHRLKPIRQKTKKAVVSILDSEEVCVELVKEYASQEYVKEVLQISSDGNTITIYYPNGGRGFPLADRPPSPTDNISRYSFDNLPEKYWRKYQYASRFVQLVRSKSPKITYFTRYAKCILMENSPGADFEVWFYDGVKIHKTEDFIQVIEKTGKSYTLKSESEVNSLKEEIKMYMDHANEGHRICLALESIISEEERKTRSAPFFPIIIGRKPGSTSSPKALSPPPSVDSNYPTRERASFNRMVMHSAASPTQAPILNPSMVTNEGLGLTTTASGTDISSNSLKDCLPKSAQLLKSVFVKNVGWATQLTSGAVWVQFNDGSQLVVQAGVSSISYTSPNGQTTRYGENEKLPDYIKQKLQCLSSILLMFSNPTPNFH

[16] = Toxicity in C57Bl/6 mouse assessed as effect on total protein level at 50 mg/kg, ip for 14 days (reference value: 5.8 g/dl); assay type: organism-based; conditions: in vivo, 336 h, time 14 day

CCOc1cc(N2CCC(O)CC2)ccc1Nc1ncc2c(n1)N(C)c1ccccc1C(=O)N2C
IC50 [1]: > 50 µM | IC50 [2]: > 50 µM | inhibition [3]: 14.1% | inhibition at 50 µM [4]: -14.3% | inhibition [5]: -5.1% | inhibition at 2 µM [6]: 25.5% | inhibition (AMPK alpha1/alpha2): 32% | inhibition [7]: 13.9% | inhibition [8]: 4.6% | inhibition at 50 µM [9]: -6.1% | inhibition [10]: 1.9% | inhibition [11]: 3.9% | inhibition [12]: 31.5% | inhibition [13]: 13.4% | inhibition [14]: 2.6% | inhibition [15]: Active | Activity [16]: 5.8 g/dL

Source: ChEMBL document CHEMBL5661979, “Pharmacological inhibition of BMK1 suppresses tumor growth through promyelocytic leukemia protein” (Cancer Cell, 2010)
